Results reported in PMC6889762 (Toxicology Reports, 2019).
pIC50, pKi: −log10 of the molar value.

Assays:
Ferrous ion = assay: Ferrous ion
Method in brief: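 FeCl2 (0.6 mM stock) added to the test compound solution; iron complex formation measured spectrophotometrically at 522 nm. Chelated Fe2+ % = (1 − As/Ac) × 100, where Ac is the control absorbance. IC50 came from a plot of % against concentration. Triplicate, mean ± SD.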

Fe3+ reducing ability = settings: for Fe^3+ reducing (absorbance): 20 μg/mL, absorbance at 700 nm
Cu2+ reducing ability = settings: for Cu^2+ reducing (absorbance): 20 μg/mL, absorbance at 450 nm; for Cu^2+ ions reducing ability (absorbance): running text: at 30 μg/mL concentration, 450 nm
Method in brief: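 CUPRAC assay: CuCl2 (10 mM stock), neocuproine (7.5 mM stock) and 1.0 M acetate buffer were added to the test compound (10−30 μg/mL). The mixture was made up with deionized water, tubes were closed and left at room temperature, and absorbance was read at 450 nm. Higher absorbance means greater reducing ability. Triplicate runs, mean ± SD.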

[1] = Fe3+-TPTZ reducing ability; settings: for Fe^3+-TPTZ reducing (absorbance): 20 μg/mL, absorbance at 593 nm
DPPH radical scavenging = assay: DPPH radical scavenging
Method in brief: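 Ethanolic DPPH (0.1 mM stock) added to the test compound in ethanol (10−30 μg/mL). Incubated 30 min in the dark, absorbance read at 517 nm. Scavenging % = (1 − As/Ac) × 100. IC50 was obtained by plotting % against concentration. Triplicate analyses, mean ± SD.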

[2] = ABTS radical cation scavenging
Method in brief: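 Radical cation generated from 2.0 mM ABTS in deionized water with 2.3 mM K2S2O8, then diluted with pH 7.4 buffer to absorbance 0.750 ± 0.025. Test compound (10−30 μg/mL) mixed with the radical solution; residual absorbance read at 734 nm. Scavenging % = (1 − As/Ac) × 100. IC50 was taken from a plot of % against concentration. Triplicate runs, mean ± SD.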

[3] = DMPD radical cation scavenging
Method in brief: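 DMPD solution (0.1 M stock) added to 0.1 M acetate buffer, pH 5.3, containing the test compound (10−30 μg/mL). FeCl3 (50 mM stock) was then added and absorbance measured at 505 nm. Scavenging % = (1 − As/Ac) × 100. IC50 was read from a plot of % against concentration. Triplicate, mean ± SD.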

[4] = Superoxide anion radical scavenging
Method in brief: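 Superoxide generated in a methionine–riboflavin system under illumination and detected by NBT reduction at 560 nm. Scavenging % = (1 − As/Ac) × 100 against a compound-free control. IC50 was estimated from a plot of % against test compound concentration. Triplicate, mean ± SD.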

[5] = target: acetylcholinesterase (AChE) (Electrophorus electricus, UniProt O42275); assay: AChE inhibition; type: biochemical, Electric eel
acetylcholinesterase (AChE), sequence (O42275 24-633): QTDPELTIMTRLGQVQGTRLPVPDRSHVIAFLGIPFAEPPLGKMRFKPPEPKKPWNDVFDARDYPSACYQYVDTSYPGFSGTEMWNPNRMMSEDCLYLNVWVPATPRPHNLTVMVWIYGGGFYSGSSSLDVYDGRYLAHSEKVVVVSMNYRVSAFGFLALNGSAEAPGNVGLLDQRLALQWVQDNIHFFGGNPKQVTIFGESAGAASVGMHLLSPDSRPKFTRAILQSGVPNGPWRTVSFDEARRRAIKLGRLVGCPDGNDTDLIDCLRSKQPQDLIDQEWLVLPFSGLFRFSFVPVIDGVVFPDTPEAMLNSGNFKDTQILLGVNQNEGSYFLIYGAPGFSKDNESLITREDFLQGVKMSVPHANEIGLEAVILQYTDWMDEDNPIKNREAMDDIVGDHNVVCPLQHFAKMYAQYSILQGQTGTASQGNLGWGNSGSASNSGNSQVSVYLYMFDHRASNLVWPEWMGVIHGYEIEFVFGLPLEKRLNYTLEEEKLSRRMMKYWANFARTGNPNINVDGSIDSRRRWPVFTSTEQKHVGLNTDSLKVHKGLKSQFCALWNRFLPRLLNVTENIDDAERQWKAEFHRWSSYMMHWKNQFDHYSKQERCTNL

[6] = target: butyrylcholinesterase (BChE) (Equus caballus, UniProt P81908); assay: biochemical; set-up: species or system equine
butyrylcholinesterase (BChE), sequence (P81908 whole entry): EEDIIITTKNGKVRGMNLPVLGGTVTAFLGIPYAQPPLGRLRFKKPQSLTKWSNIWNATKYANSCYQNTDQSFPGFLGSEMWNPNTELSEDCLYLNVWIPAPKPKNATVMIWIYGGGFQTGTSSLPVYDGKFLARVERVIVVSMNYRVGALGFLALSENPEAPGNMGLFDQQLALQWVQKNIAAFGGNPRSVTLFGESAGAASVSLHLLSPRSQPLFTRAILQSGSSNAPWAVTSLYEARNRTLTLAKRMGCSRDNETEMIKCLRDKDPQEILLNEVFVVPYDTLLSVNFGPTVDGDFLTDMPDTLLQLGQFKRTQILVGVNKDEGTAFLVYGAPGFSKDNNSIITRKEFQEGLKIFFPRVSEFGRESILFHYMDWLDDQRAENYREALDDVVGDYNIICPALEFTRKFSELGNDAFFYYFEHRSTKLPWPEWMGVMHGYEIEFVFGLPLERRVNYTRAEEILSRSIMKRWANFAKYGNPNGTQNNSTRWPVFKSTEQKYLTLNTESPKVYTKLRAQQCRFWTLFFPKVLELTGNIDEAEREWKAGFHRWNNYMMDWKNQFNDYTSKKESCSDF

Structure (SMILES)	Metal chelating (Fe^2+) IC50 (Ferrous ion) [µg/mL]	Fe^3+ reducing (absorbance) (Fe3+ reducing ability)	Cu^2+ reducing (absorbance) (Cu2+ reducing ability)	Cu^2+ ions reducing ability (absorbance) (Cu2+ reducing ability)	Fe^3+-TPTZ reducing (absorbance) [1]	DPPH· scavenging IC50 (DPPH radical scavenging) [µg/mL]	ABTS^•+ scavenging IC50 [2] [µg/mL]	DMPD^•+ scavenging IC50 [3] [µg/mL]	O2^•− scavenging IC50 [4] [µg/mL]	Fe^3+ reducing ability (absorbance) (Fe3+ reducing ability; concentration not given, 700 nm)	FRAP effects (absorbance) ([1]; concentration not given, 593 nm)	pIC50 [5]	pKi [5]	pIC50 [6]	DMPD^•+ scavenging activity [3]
O=C(O)CN(CCN(CC(=O)O)CC(=O)O)CC(=O)O [EDTA]	6.24	–	–	–	–	–	–	–	–	–	–	–	–	–	–
Cc1c(C)c2c(c(C)c1O)CCC(C)(C(=O)O)O2 (stereo not drawn) [Trolox, trolox]	8.05	1.148	0.825	0.825	1.973	8.01	4.30	22.35	30.13	–	–	–	–	–	–
CC(=O)c1c(O)c(C)c(O)c2c1OC1=CC(=O)C(C(C)=O)C(=O)C12C (stereo not drawn) [Usnic acid]	18.68	0.278	0.277	0.277	1.293	49.50	10.41	33.00	20.38	0.278	1.293	8.90	9.62	8.47	–
Cc1c(C)c2c(c(C)c1O)CC[C@@](C)(CCC[C@H](C)CCC[C@H](C)CCCC(C)C)O2 [α-Tocopherol, α-tocopherol]	27.72	0.802	0.564	0.564	1.473	9.76	5.02	–	21.01	–	–	–	–	–	did not demonstrate scavenging activity
